7 compounds from ChEMBL document CHEMBL5625186, “Synthesis, cytotoxicity, antioxidant activity and molecular modeling of new NSAIDs-EBS derivatives” (Eur J Med Chem, 2023) can be followed below.

In one experiment the test system is HeLa. In words: Cytotoxicity against human HeLa cells measured after 24 to 72 hrs by MTT assay. The experiment is classed as functional, cell-based. In a few lines: (§1)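 Cells were grown in RPMI 1640 with 10% FBS and penicillin/streptomycin at 37 °C, 5% CO2. They were seeded at 1×10^4 cells/well and allowed to attach for 24 h. Compounds at various concentrations were then applied for 24, 48 or 72 h (DMSO below 1.25%). MTT (5.0 mg/mL) was added 3 h before the end, formazan was dissolved in DMSO and OD was read at 570 nm. Doxorubicin served as reference. Data are mean ± SD, n=3.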
In general terms: Formazan colour is commonly taken as a measure of viable cells.

For experiment [1], the target named is T1, Thioredoxin reductase 1, cytoplasmic (Rattus norvegicus, UniProt O89049).
T1 sequence (O89049 whole entry): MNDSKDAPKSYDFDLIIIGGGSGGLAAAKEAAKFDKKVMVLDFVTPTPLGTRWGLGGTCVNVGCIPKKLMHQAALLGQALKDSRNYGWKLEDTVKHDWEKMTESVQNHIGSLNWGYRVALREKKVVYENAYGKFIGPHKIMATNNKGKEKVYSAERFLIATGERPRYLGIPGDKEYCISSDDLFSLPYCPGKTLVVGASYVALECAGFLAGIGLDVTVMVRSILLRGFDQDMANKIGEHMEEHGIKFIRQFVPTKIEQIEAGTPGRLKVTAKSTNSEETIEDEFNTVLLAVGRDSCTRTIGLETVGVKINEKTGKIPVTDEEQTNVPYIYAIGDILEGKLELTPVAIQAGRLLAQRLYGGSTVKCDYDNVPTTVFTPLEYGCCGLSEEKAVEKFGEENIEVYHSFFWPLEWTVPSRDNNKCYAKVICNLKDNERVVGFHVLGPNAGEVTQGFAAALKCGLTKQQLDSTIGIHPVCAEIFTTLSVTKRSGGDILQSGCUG
In words: Inhibition of rat TrxR1 using DTNB as substrate preincubated for 15 mins followed by substrate addition and measured for 20 mins by colorimetric method. In a few lines: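 Rat TrxR1 (5 nM) was used in 100 mM potassium phosphate pH 7.0 with 1 mM EDTA, 0.1 mg/ml BSA and 0.2 mM NADPH. […] DTNB was then added and the A412 increase was monitored for 20 min.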

A further experiment relates to A549. The experiment in a line: Cytotoxicity against human A549 cells measured after 24 to 72 hrs by MTT assay. The experiment is classed as functional, cell-based. The essentials:
as §1

The next experiment concerns DNA. The experiment in a line: Induction of bleomycin-dependent DNA (unknown origin) damage assessed as absorbance at 0.1 mg/ml measured after 1 hr. The experiment is classed as nucleic-acid assay. The essentials: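 The bleomycin-iron/DNA mixture was incubated at 37 °C for 1 h and stopped with 0.1 M EDTA. Colour was developed with 1% TBA plus 25% HCl at 80 °C for 30 min. After ice cooling, DNA damage was read as the increase in absorbance at 532 nm. L-ascorbic acid served as the positive control.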

A further experiment relates to BGC-823. The experiment in a line: Cytotoxicity against human BGC-823 cells measured after 24 to 72 hrs by MTT assay. The experiment is classed as functional, cell-based. The essentials:
as §1

Another experiment relates to SW480. The experiment in a line: Cytotoxicity against human SW480 cells measured after 24 to 72 hrs by MTT assay. The experiment is classed as functional, cell-based. In a few lines: as §1
A further experiment relates to MCF7. The experiment in a line: Cytotoxicity against human MCF7 cells measured after 24 to 72 hrs by MTT assay. The experiment is classed as functional, cell-based. In a few lines:
as §1

Experiment [2] can be described thus: Potency index, ratio of test compound to vitamin C antioxidant activity assessed as DPPH radical scavenging activity incubated for 30 mins under dark condition. The experiment is classed as functional. The essentials:
(§2)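 Compounds at a range of concentrations were mixed with DPPH solution and kept 30 min in the dark. Absorbance was read at 517 nm. % activity = [(control A − sample A)/control A] × 100. Vitamin C and ebselen served as positive controls and DMSO as the negative control. Fold is expressed relative to vitamin C (set as 1). Values are mean ± SD of three independent experiments.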

Experiment [3] is described as follows: Antioxidant activity assessed as DPPH radical scavenging activity incubated for 30 mins under dark condition relative to control. The experiment is classed as functional. On the set-up: concentration or dose not given beside the values. The essentials: as §2
(In general: The DPPH test is a chemical assay of radical scavenging.)

Experiment [4] is described as follows: Antioxidant activity assessed as glutathione peroxidase-like activity at 41 mM measured over 3 mins. The experiment is classed as functional. The essentials:
(§3)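 GPx-like rate measured from GSH/glutathione reductase/NADPH coupling in 50 mM phosphate buffer with 0.1% Triton X-100. The compound was added from a 41 mM solution, and the reaction was started with H2O2 (0.8 mM). A340 was followed for 3 min and expressed as ΔA/min. Values were corrected for the H2O2 + GSH background, and for the compound's own absorbance if coloured. Ebselen (41 mM) served as reference.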

Experiment [5] is described as follows: Antioxidant activity assessed as glutathione peroxidase-like activity at 41 mM measured over 3 mins relative to ebselen glutathione peroxidase-like activity. The experiment is classed as functional. The essentials: as §3

Active and inactive are the calls of the source. No cut-off for these calls is given here.

One may read the IC50 as the concentration that inhibits the measured activity by half. A word on the EC50: it is the concentration that produces a half-maximal response. Usually inhibition stands for the drop in the measured response relative to a control, in per cent. As for `CC(C(=O)NCc1ccc(-n2[se]c3ccccc3c2=O)cc1)c1ccc(-c2ccccc2)c(F)c1` (stereo unspecified), the IC50 turned out to be 9.5 µM with HeLa; 12.3 µM in the experiment with A549; 6.5 µM with BGC-823; 8.3 µM in the experiment with SW480; 11.3 µM with MCF7. Further, in experiment [1], the EC50 is 11.2 µM. For the same compound, the Activity with DNA came to 57.3. The Ratio in [2] turned out to be 0.6. Also, the inhibition in [3] is 58.2%. Besides, the result in experiment [4] was Active.
In the case of `COc1ccc2c(c1)c(CC(=O)NCc1ccc(-n3[se]c4ccccc4c3=O)cc1)c(C)n2C(=O)c1ccc(Cl)cc1`, the IC50 in the experiment with HeLa was found to be 14.3 µM; in the experiment with A549, 10.3 µM; in the experiment on BGC-823 it was 9.2 µM; in the experiment on SW480, 7.5 µM; in the experiment on MCF7 it was 11.3 µM. In addition, the EC50 in experiment [1] turned out to be 15.7 µM. Moreover, in the experiment on DNA, the Activity stood at 101. Further, the Ratio in experiment [2] turned out to be 0.8. Moreover, the inhibition in experiment [3] worked out at 78.7%. Also, the result in experiment [4] was Active.
In the case of `C=C(C(=O)NCCn1[se]c2ccccc2c1=O)c1ccc(CC(C)C)cc1`, the IC50 with HeLa was 10.6 µM; in the experiment on A549, 9.4 µM; in the experiment on BGC-823, 12.5 µM; in the experiment with SW480, 11.4 µM; in the experiment with MCF7, 15.7 µM. In addition, a half-maximal effect in experiment [1] (EC50) was put at 23.5 µM. Further, the Activity with DNA came out at 68.4. The Ratio in experiment [2] is 0.3. The inhibition in experiment [3] is 33.5%. The result in experiment [4] was Active.
As to `CC(C)Cc1ccc(C(C)C(=O)NCc2ccc(-n3[se]c4ccccc4c3=O)cc2)cc1` (stereo unspecified), the IC50 with HeLa was found to be 9.3 µM; with A549, 8.1 µM; in the experiment on BGC-823, 7.5 µM; in the experiment with SW480, 10.4 µM; in the experiment with MCF7, 12.4 µM. This compound had an EC50 in [1] of 17.2 µM. Moreover, in the experiment with DNA, the Activity is 106. In addition, the Ratio in experiment [2] was found to be 0.4. For the same compound, the inhibition in experiment [3] worked out at 42.6%. For the same compound, in experiment [4], the result was Active.
In the case of `CC(=O)Oc1ccccc1C(=O)NCc1ccc(-n2[se]c3ccccc3c2=O)cc1`, the IC50 with HeLa turned out to be 1.7 µM; with A549, 2.1 µM; in the experiment on BGC-823, 2.4 µM; in the experiment with SW480 it was 2.8 µM; in the experiment on MCF7, 1.5 µM. In experiment [1], the EC50 turned out to be 8.8 µM. The fold change (FC) in [5] was < 3. Moreover, in the experiment on DNA, the Activity is 108. Also, the Ratio in experiment [2] is 0.5. Besides, in experiment [3], the inhibition was 57.3%. Also, the result in [4] was Active.
`CC(C(=O)NCCn1[se]c2ccccc2c1=O)c1ccc(-c2ccccc2)c(F)c1` (stereo unspecified): the IC50 in the experiment with HeLa turned out to be 10.4 µM; in the experiment on A549, 13.6 µM; in the experiment with BGC-823, 9.5 µM; in the experiment with SW480, 11.3 µM; with MCF7, 14.9 µM. The same compound registered a 50% effective concentration (EC50) in [1] of 28.5 µM. The Activity in the experiment on DNA came to 85.7. The Ratio in experiment [2] is 0.4. In [3], the inhibition was 42.5%. For the same compound, the outcome in experiment [4] was Active.
Consider `COc1ccc2cc(C(C)C(=O)NCc3ccc(-n4[se]c5ccccc5c4=O)cc3)ccc2c1` (stereo unspecified), for which the IC50 in the experiment on HeLa is 9.7 µM; in the experiment with A549, 11.4 µM; in the experiment with BGC-823, 13.5 µM; with SW480, 7.4 µM; in the experiment on MCF7, 13.8 µM. Further, in experiment [1], a half-maximal effect (EC50) was put at 14.6 µM. For the same compound, the Activity in the experiment on DNA turned out to be 82.8. In addition, the Ratio in [2] amounted to 0.7. Also, in experiment [3], the inhibition amounted to 68.6%. Moreover, the outcome in [4] was Active.
